In the library only some 1.4% were active in any assay of this set; here they are far more common.
PDI turbidity: PDI (human) enzyme inhibition | P07237 | PDI insulin aggregation turbidity, A650, 90 min | inhibition, % at 10 µM | 350,000 tested, 0.052% active;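 active means mean inhibition across replicates of 30% or more, whatever share of single replicates reach that level; inconclusive means mean inhibition below 30% while every single replicate reaches 30%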
Target sequence (P07237 whole entry, looked up): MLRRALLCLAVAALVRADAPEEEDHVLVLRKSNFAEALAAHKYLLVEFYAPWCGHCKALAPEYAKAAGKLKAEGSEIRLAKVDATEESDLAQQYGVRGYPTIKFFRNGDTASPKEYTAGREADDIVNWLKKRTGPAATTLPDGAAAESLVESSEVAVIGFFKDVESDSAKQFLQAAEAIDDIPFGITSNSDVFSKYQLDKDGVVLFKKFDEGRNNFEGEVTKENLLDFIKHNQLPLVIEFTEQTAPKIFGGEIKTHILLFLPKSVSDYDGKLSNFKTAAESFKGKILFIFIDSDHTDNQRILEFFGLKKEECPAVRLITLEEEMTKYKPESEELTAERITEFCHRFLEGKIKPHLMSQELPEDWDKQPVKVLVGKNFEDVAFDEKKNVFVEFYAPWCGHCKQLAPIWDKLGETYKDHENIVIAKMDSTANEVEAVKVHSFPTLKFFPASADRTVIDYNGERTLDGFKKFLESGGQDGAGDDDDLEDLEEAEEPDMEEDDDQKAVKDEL
INS-1E GSIS act: GLuc luminescence reporter in INS-1E cells, primary screen for activators of glucose-dependent secretion of insulin; 370,000 tested, 0.61% active; INS-1E GLuc reporter insulin secretion, 2-3 h; activation, % at 16.6 µM;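 active means lowest replicate activation of at least 40%, so every replicate reaches that level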;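 further: 0% = median of neutral control wells and 100% = median of IBMX positive control wells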
ERp5 inh: inhibitors of human ERp5; Q15084; ERp5 insulin aggregation, absorbance 650 nm, 90 min; inhibition, % at 9.99 µM; 350,000 tested, 0.05% active; AID 651711;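 active means mean replicate inhibition above about 25%, with every replicate also reaching it, limit read from the data, passing the limit was not always enough; inconclusive means only one of those two criteria met; inactive means neither criterion met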
Env fusion inh: inhibitors of HIV Env-mediated cell fusion; 360,000 tested, 1.1% active; inhibition, % at 12.3 µM; AID 651610; HeLa-JRFL Env/CEM21 cell fusion, luciferase;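 active means mean replicate inhibition score of at least 50 and every replicate individually at or above 50; inconclusive means only one of the two criteria met; inactive means mean below 50 and not all replicates reaching 50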;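 further: 0% = plate neutral controls and 100% = maraviroc near 300 nM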
FN deposition inh: fibronectin deposition inhibition; AH1F fibroblasts, Alexa488-fibronectin deposition fluorescence, overnight; inhibition, % at 12.6 µM; 350,000 tested, 0.086% active; AID 743247;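 active means mean inhibition across replicates of 30% or more, regardless of how many single replicates reach that level; inconclusive means mean under 30% yet at least half of replicates reach 30%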;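 further: positive control wells lacked labelled fibronectin entirely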
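Material – AH1F fibroblast monolayer, labelled fibronectin deposition · Reagent – labelled fibronectin 24 nM · Timing – 1 h adhesion, overnight exposure · Measured by – fluorescence at 485 nm excitation, 525 nm emission · Read-out – inhibition of fibronectin deposition signal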
Active calls of the source: *; u = inconclusive; x = no result shown; [ ] = remark or other dose.

SMILES	PDI turbidity	INS-1E GSIS act	ERp5 inh	Env fusion inh	FN deposition inh
CCCNC(=O)Nc1ccc2c(c1)C(=O)N(C)[C@H]1CC[C@@H](CC(=O)NC)O[C@H]1CO2	x	6	x	-7[16.7 µM]	6
COc1ccc(CN(C)C(=O)c2cc(-c3ccc(OC)c(OC)c3)nc3ccccc23)c(OC)c1	-3	58*	1	10	7
COCCNC(=S)N(Cc1cc2cc(C)ccc2n2nnnc12)C1CCCC1	0	-20	0	60*	-5
C[C@H]1CN([C@@H](C)CO)C(=O)c2cccc(NS(=O)(=O)c3ccc(Cl)cc3)c2O[C@@H]1CN(C)Cc1ccc(C(F)(F)F)cc1	x	-25	-7	57*[16.7 µM]	-2
COc1ccc(C(=O)Nc2ccccc2C(=O)Nc2ccncc2)cc1	-4	45*	1	-32	-1
CCc1ccc(NC(=O)CSc2nc3n[nH]c(C)c3c(=N)n2-c2cccc(OC)c2)cc1	2	-3	x	59*	-2
C[C@@H]1CCCCO[C@@H](CN(C)Cc2ccc(C(=O)O)cc2)[C@@H](C)CN([C@@H](C)CO)C(=O)c2cc(NC(=O)Nc3ccc(F)cc3)ccc2O1	x	15	4	2[16.7 µM]	x
CC(=O)c1ccc(OCCCC(=O)Nc2cc(S(=O)(=O)N(C)C)ccc2C)cc1	-3	1	x	18	4
CCNc1nc(NC(N)=S)nc(NC(C)(C)C)n1	-2	70*	6	-16	2
COc1ccc(C(=O)Nc2ccc3c(c2)OC[C@@H](C)N(Cc2cocn2)C[C@H](C)[C@H](OC)CN(C)C3=O)cc1	x	13	1	-10[16.7 µM]	-9
CN(C)CCCNC(=O)C[C@H]1C=C[C@@H](NC(=O)c2ccccc2F)[C@@H](CO)O1	x	-10	3	-24[16.7 µM]	14
CC(C)NC(=O)N(C)C[C@@H]1Oc2c(NC(=O)C3CC3)cccc2C(=O)N([C@@H](C)CO)C[C@H]1C	x	9	0	-4[16.7 µM]	4
CC(C)(C)c1ccc(C#C[C@@H]2C=C[C@H]3OC(=O)CC/C=C/CCC(=O)OC[C@H]3O2)cc1	x	95*	-6	-4	-2
COc1ccc(CN2CC(=O)N3[C@H]4c5cc(C)ccc5OC[C@@H]4[C@H](c4ccccc4)[C@]3(C)C2=O)cc1	6	x	1	6	-10
Cc1ccc(S(=O)(=O)Nc2ccc3c(c2)CC(=O)N([C@@H](C)CO)C[C@@H](C)[C@H](CN(C)S(=O)(=O)c2ccc(C)cc2)O3)cc1	x	0	-2	-12[16.7 µM]	x
Cc1ccc(S(=O)(=O)Nc2ccc3c(c2)C(=O)N([C@@H](C)CO)C[C@@H](C)[C@H](CN(C)Cc2ccc(C(F)(F)F)cc2)OCCCC[C@H](C)O3)cc1	x	-3	4	-6[16.7 µM]	7
CCCC(=O)Nc1ccc2c(c1)C(=O)N(C)C[C@H](OC)[C@@H](C)CN(Cc1ccncc1)[C@@H](C)CO2	x	-1	x	x	4
COCC(=O)Nc1ccc2c(c1)[C@H]1C[C@@H](CC(=O)NCc3ccc(OC)cc3)O[C@@H](CO)[C@H]1O2	x	-5	7	-24[16.7 µM]	-17
COc1ccc([C@@H]2[C@@H]3C(=O)N(C(C)(C)C)C(=O)[C@@H]3[C@]3(Cc4ccccc4)C(=O)N(c4cccc(F)c4)C(=O)N23)cc1	2	-1	-9	45	1
c1ccc(-c2nnc3ccc(N4CCC5(CC4)OCCO5)nn23)cc1	5	61*	x	3	3
O=S(=O)(NCc1ccccc1)c1ccc(S(=O)(=O)N2CCCCC2)cc1	-6	49*	x	3	4
CCCNC(=O)c1cc(-c2ccc3c(c2)OCO3)on1	6	-2	0	-35	-7
CCS(=O)(=O)N1CCCCN2[C@H](CO)[C@@H](c3ccc(C#CC(C)(C)O)cc3)[C@@H]2C1	x	7	0	x	x
COc1ccc(OC)c(C(=O)c2ccc(C(=O)c3cc(OC)ccc3OC)cc2)c1	3	17	0	x	x
CN(C)CC(=O)N[C@@H]1CC[C@H](CCn2cc(C3CCCCC3)nn2)O[C@@H]1CO	x	1	-6	-4[16.7 µM]	-2
SMILES	PDI turbidity	INS-1E GSIS act	ERp5 inh	Env fusion inh	FN deposition inh
CC(CNC(=S)Nc1cc(F)cc(F)c1)CSc1ccc(Cl)cc1 (stereo not given)	-3	-61	6	78*	-13
C[C@@H]1CN([C@H](C)CO)C(=O)c2cc(NC(=O)Nc3ccc4c(c3)OCO4)ccc2O[C@@H](C)CCCCO[C@H]1CN(C)C(=O)C1CCCCC1	x	-4	3	37[16.7 µM]	x
O=C(NCC1CC1)[C@@H]1[C@@H](CO)[C@@H]2Cn3c(ccc(/C=C/c4ccccc4)c3=O)[C@H]1N2C(=O)C1CC1	x	-7	0	x	x
C[C@@H]1CCCCO[C@@H](CN(C)C(=O)Cc2ccccc2)[C@@H](C)CN([C@@H](C)CO)C(=O)c2cc(NC(=O)NC3CCCCC3)ccc2O1	x	-19	x	2[16.7 µM]	x
C[C@H](CO)N1C[C@H](C)[C@H](CN(C)S(=O)(=O)c2ccccc2)Oc2ccc(NC(=O)Cc3cn(C)c4ccccc34)cc2CC1=O	x	-1	-4	94*[16.7 µM]	x
COCC(=O)N1CCC2(CC1)CN(Cc1cccc(OC)c1)[C@@H](CO)c1c2c2ccc(OC)cc2n1C	x	-12	x	x	x
COc1ccc(C2CC(c3cccs3)=NN2C(=O)CCl)cc1OC (stereo not given)	-8	-32	4	62*	-1
CO[C@H]1CN(C)C(=O)c2ccc(NC(=O)Cc3ccccc3)cc2OC[C@@H](C)N(C(=O)c2ccccc2F)C[C@H]1C	x	-33	3	-16[16.7 µM]	3
CO[C@H]1CN(C)C(=O)c2cc(NC(C)=O)ccc2OC[C@@H](C)N(C(=O)CN2CCOCC2)C[C@H]1C	x	-9	11	-1[16.7 µM]	31*
NC(=S)n1[nH]c(-c2ccc([N+](=O)[O-])cc2)c(N=Nc2ccc(O)cc2)c1=O	-2	-24	x	-27	-10
COC(=O)c1ccccc1NCCO	-2	120*	0	-3	-1
CO[C@H]1CN(C)C(=O)c2ccc(NC(=O)c3ccccc3F)cc2OC[C@@H](C)N(C)C[C@H]1C	x	9	x	5[16.7 µM]	10
CN(C)c1ccc(-c2ccnc3c2CC(C)(C(=O)Nc2cccc(OC(F)(F)F)c2)O3)cc1 (stereo not given)	11	-1	5	-6	19
c1ccc2sc(SCSc3nc4ccccc4s3)nc2c1	-1	-5	2	-24	3
COc1ccccc1S(=O)(=O)N1C[C@H](O)COC[C@H]2O[C@@H](CC(=O)O)CC[C@@H]21	x	-1	36*	x	0
O=C1C2=C(NC(=S)NC2c2ccc(Cl)cc2)NC(c2ccc(Cl)cc2)N1c1ccc(Cl)cc1 (stereo not given)	14	x	x	-147	-18
COc1ccc(C(=O)NCC(=O)OCC(=O)Nc2ccc(C)c(S(=O)(=O)N(C)C)c2)cc1OC	-1	68*	0	7	-5
Cc1cccc(C)c1NC(=O)C1C(c2ccccc2)=Nc2ccccc2N1C(=O)c1cnccn1 (stereo not given)	x	16	2	64*	-1
C[C@@H]1CCCCO[C@@H](CN(C)C(=O)c2ccccc2)[C@H](C)CN([C@@H](C)CO)C(=O)c2cc(NC(=O)Nc3ccc(C(F)(F)F)cc3)ccc2O1	x	0	2	57*[16.7 µM]	x
CCOc1ccc(CCNC(=O)c2cc(C)on2)cc1OCC	0	55*	-2	10	12
Cc1cccc(NC(=S)Nc2ccccn2)c1C	-5	41*	x	-6	8
COc1ccc(Cn2nnnc2C(c2cc3cc(C)ccc3[nH]c2=O)N2CCOCC2)cc1 (stereo not given)	3	x	x	67*	x
